Data as given in ChEMBL document CHEMBL2375346, “Lanostane triterpenoids from the mushroom Naematoloma fasciculare” (J Nat Prod, 2013).
pIC50: −log10 of the molar value. The source made the active and inactive calls. The calls are words filed in the database; no cut-off is given here.

How the values were obtained:
A549 = test: Cytotoxicity against human A549 cells assessed as growth inhibition by SRB assay; type: functional, cell-based
Outline: (§1)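 Human cancer lines supplied by NCI. Cytotoxicity was measured by sulforhodamine B (SRB) assay at KRICT, with doxorubicin as positive control. IC50 reported.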

SK-MEL-2 = test: Cytotoxicity against human SK-MEL-2 cells assessed as growth inhibition by SRB assay; type: functional, cell-based; outline: as §1
SK-OV-3 = test: Cytotoxicity against human SKOV3 cells assessed as growth inhibition by SRB assay; type: functional, cell-based; outline: as §1
HCT-15 = test: Cytotoxicity against human HCT15 cells assessed as growth inhibition by SRB assay; type: functional, cell-based; outline: as §1
BV-2 [1] = test: Cytotoxicity against mouse BV2 cells assessed as cell viability by MTT assay; type: cell-based
Outline: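 Viability of BV-2 microglia was measured by MTT assay in parallel with the LPS-stimulated NO experiment: 3 × 10^4 cells/well, 30 min compound pretreatment, then 100 ng/mL LPS for 24 h.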

BV-2 [2] = test: Antiinflammatory activity in mouse BV2 cells assessed as inhibition of LPS-induced nitrite production incubated for 30 mins prior to LPS challenge measured after 24 hrs by Griess assay; type: functional, cell-based
Outline: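 BV-2 murine microglia seeded at 3 × 10^4 cells/well, grown 24 h, then pretreated with compound for 30 min before 100 ng/mL LPS stimulation for a further 24 h. Nitrite in the medium was read by Griess reaction (1% sulfanilamide, 0.1% N-1-naphthylethylenediamine dihydrochloride in 5% phosphoric acid), with absorbance at 540 nm after 10 min against a sodium nitrite standard. L-NMMA was the positive control. IC50 reported.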

| SMILES | pIC50 (A549) | pIC50 (SK-MEL-2) | pIC50 (SK-OV-3) | pIC50 (HCT-15) | Activity (BV-2 [1]) | Activity (BV-2 [2]) | pIC50 (BV-2 [2]) |
| --- | --- | --- | --- | --- | --- | --- | --- |
| COc1cccc2c1C(=O)c1c(O)c3c(c(O)c1C2=O)C[C@@](O)(C(=O)CO)C[C@@H]3O[C@H]1C[C@H](N)[C@H](O)[C@H](C)O1 [DOXORUBICIN] | 7.70 | 8.00 | 8.00 | 6.89 | – | – | – |
| CC(C)(O)[C@H](O)CC[C@@H](CO)[C@H]1CC[C@@]2(C)C3=CC[C@H]4C(C)(C)[C@@H](O)[C@H](O)C[C@]4(C)C3=C[C@H](O)[C@]12C | 5.35 | 5.34 | 5.48 | 5.11 | Toxic | inactive | – |
| CC(C)(O)[C@H](O)CC[C@@H](CO)[C@H]1CC[C@]2(C)[C@]1(C)[C@@H](O)C=C1[C@]23O[C@H]3C[C@H]2C(C)(C)[C@@H](O)[C@H](O)C[C@]12C | 5.18 | 5.08 | 5.15 | 5.07 | Non-toxic | inactive | – |
| COC(=O)CNC(=O)CC(C)(O)CC(=O)O[C@@H]1C[C@]2(C)C3=C(CC[C@H]2C(C)(C)[C@H]1O)[C@]1(C)CC[C@H]([C@H](C)CC[C@@H](O)C(C)(C)O)[C@@]1(C)[C@@H](O)C3 (some centres not stated) | < 4.52 | 5.04 | < 4.52 | < 4.52 | Toxic | inactive | – |
| CC(C)(O)[C@H](O)CC[C@@H](CO)[C@H]1CC[C@@]2(C)C3=C(C[C@H](O)[C@]12C)[C@@]1(C)C[C@@H](OC(=O)C[C@@](C)(O)CC(=O)O)[C@H](O)C(C)(C)[C@@H]1CC3 | 4.59 | 4.60 | 4.79 | 4.55 | Non-toxic | inactive | – |
| CC(C)(O)[C@H](O)CC[C@@H](CO)[C@H]1CC[C@@]2(C)C3=C(C[C@H](O)[C@]12C)[C@@]1(C)C[C@@H](O)[C@H](O)C(C)(C)[C@@H]1CC3 | 5.63 | 5.64 | 5.55 | 5.51 | Toxic | inactive | – |
| C[C@H](CC[C@@H](O)C(C)(C)O)[C@H]1CC[C@@]2(C)C3=C(C[C@H](O)[C@]12C)[C@@]1(C)C[C@@H](O)[C@H](OC(=O)C[C@@](C)(O)CC(=O)O)C(C)(C)[C@@H]1CC3 | < 4.52 | < 4.52 | < 4.52 | < 4.52 | – | inactive | – |
| COC(=O)CNC(=O)CC(C)(O)CC(=O)O[C@H]1[C@H](O)C[C@]2(C)C3=C(CC[C@H]2C1(C)C)[C@]1(C)CC[C@H]([C@H](C)CC[C@@H](O)C(C)(C)O)[C@@]1(C)[C@@H](O)C3 (some centres not stated) | < 4.52 | 5.07 | < 4.52 | < 4.52 | Toxic | inactive | – |
| C[C@H](CC[C@@H](O)C(C)(C)O)[C@H]1CC[C@@]2(C)C3=C(C[C@H](O)[C@]12C)[C@@]1(C)C[C@@H](OC(=O)CC(C)(O)CC(=O)O)[C@H](O)C(C)(C)[C@@H]1CC3 (some centres not stated) | 4.57 | 4.78 | 4.65 | 4.55 | Non-toxic | – | 4.03 |
| C[C@H](CC[C@@H](O)C(C)(C)O)[C@H]1CC[C@@]2(C)C3=C(C[C@H](O)[C@]12C)[C@@]1(C)C[C@@H](O)[C@H](O)C(C)(C)[C@@H]1CC3 | 5.11 | 5.29 | 5.07 | 5.09 | Toxic | inactive | – |
| COC(=O)CNC(=O)CC(C)(O)CC(=O)O[C@@H]1C[C@]2(C)C3=C(CC[C@H]2C(C)(C)[C@H]1O)[C@]1(C)CC[C@H]([C@H](CO)CC[C@@H](O)C(C)(C)O)[C@@]1(C)[C@@H](O)C3 (some centres not stated) | < 4.52 | 5.24 | < 4.52 | < 4.52 | Toxic | inactive | – |
| CC(C)(O)[C@H](O)CC[C@@H](CO)[C@H]1CC[C@@]2(C)C3=C(C[C@H](O)[C@]12C)[C@@]1(C)C[C@@H](O)[C@H](OC(=O)C[C@@](C)(O)CC(=O)O)C(C)(C)[C@@H]1CC3 | < 4.52 | < 4.52 | < 4.52 | < 4.52 | Non-toxic | inactive | – |
| COC(=O)CNC(=O)CC(C)(O)CC(=O)O[C@H]1[C@H](O)C[C@]2(C)C3=C(CC[C@H]2C1(C)C)[C@]1(C)CC[C@H]([C@H](CO)CC[C@@H](O)C(C)(C)O)[C@@]1(C)[C@@H](O)C3 (some centres not stated) | < 4.52 | 5.04 | < 4.52 | < 4.52 | – | inactive | – |
| CC(C)(O)[C@H](O)CC[C@@H](CO)[C@H]1CC[C@@]2(C)C3=C(CC(=O)[C@]12C)[C@@]1(C)C[C@@H](O)[C@H](O)C(C)(C)[C@@H]1CC3 | < 4.52 | < 4.52 | 5.10 | < 4.52 | Toxic | inactive | – |
| CC(C)(O)[C@H](O)CC[C@@H](CO)[C@H]1CC[C@@]2(C)C3=C(C[C@H](O)[C@]12C)[C@@]1(C)C[C@@H](O)[C@H](O)C(C)(C)[C@@H]1CC3=O | 5.40 | 5.32 | 5.13 | 5.07 | Non-toxic | – | 4.30 |
| C[C@H](CC[C@@H](O)C(C)(C)O)[C@H]1CC[C@@]2(C)C3=C(CC(=O)[C@]12C)[C@@]1(C)C[C@@H](O)[C@H](O)C(C)(C)[C@@H]1CC3 | < 4.52 | < 4.52 | 5.01 | < 4.52 | Non-toxic | inactive | – |
